Published values from different studies.
Target: Phosphatidylinositol 4,5-bisphosphate 3-kinase catalytic subunit delta isoform (PIK3CD, Homo sapiens, UniProt O00329)
Residues used in one study (O00329 1-1044): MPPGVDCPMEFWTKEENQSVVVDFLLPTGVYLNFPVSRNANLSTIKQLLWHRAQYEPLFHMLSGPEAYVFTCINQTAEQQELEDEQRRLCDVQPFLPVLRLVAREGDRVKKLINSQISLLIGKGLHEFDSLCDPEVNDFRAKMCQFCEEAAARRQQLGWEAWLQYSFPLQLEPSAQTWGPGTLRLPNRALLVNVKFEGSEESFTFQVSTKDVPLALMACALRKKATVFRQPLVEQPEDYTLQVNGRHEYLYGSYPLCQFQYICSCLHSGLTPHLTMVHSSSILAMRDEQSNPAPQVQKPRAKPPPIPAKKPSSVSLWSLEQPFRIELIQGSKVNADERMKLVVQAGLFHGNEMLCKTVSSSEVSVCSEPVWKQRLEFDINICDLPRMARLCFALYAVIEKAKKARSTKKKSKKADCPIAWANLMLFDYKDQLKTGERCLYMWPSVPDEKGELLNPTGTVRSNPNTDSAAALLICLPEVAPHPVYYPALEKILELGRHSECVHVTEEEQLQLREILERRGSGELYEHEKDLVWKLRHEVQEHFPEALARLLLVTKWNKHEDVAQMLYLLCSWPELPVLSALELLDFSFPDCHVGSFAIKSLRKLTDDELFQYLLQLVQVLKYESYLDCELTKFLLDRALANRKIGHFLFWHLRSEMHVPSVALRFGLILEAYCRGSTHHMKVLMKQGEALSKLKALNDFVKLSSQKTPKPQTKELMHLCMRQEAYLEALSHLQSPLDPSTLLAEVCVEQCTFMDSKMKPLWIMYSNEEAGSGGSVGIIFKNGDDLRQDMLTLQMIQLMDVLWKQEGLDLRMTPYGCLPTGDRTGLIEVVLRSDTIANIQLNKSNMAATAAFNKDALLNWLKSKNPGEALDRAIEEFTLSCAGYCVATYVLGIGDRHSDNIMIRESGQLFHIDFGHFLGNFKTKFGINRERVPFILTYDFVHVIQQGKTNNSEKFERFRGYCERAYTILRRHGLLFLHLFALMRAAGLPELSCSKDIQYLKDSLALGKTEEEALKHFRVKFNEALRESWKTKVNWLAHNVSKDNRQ

The remaining binding of Cc1cc(NC(=O)c2cccc(S(F)(F)(F)(F)F)c2)cc(-n2ccn3nc(-c4cccnc4)cc23)c1 is reported as 100% (cell-free assay, competition with immobilised ligand; 1 µM).
The remaining binding of c1cncc(-c2cccc(Nc3nccc(NC4CCCCC4)n3)c2)c1 is reported as 88% (binding, competition with immobilised ligand; 10 µM).
CN(C)c1ncc(F)c(-c2cnn3ncccc23)n1 has a remaining binding of 98% (binding; 1 µM).
Cc1cnc(Nc2ccc(C(=O)N3CCC(N4CCCC4)CC3)cc2)nc1-c1cc2ccccc2s1 has a remaining binding of 90% (binding, competition with immobilised ligand; 1 µM).
With COc1cnc(Nc2cccc(S(N)(=O)=O)c2)nc1N1CCN(c2ccccc2)CC1 the remaining binding was 81% (binding, competition with immobilised ligand; 1 µM).
O=C(c1ccc(Nc2nccc(-c3cc4ccccc4s3)n2)cc1)N1CCC(N2CCCC2)CC1 gave a remaining binding of 41% (binding, competition with immobilised ligand; 1 µM).
With COc1ccc2c(c1)O[C@@H](c1ccc(OC)c(OC)c1)C[C@H]2NC(=O)C1(c2ccc3c(c2)OC(F)(F)O3)CC1 the remaining binding was 97% (cell-free assay, competition with immobilised ligand; 1 µM).
With N[C@H]1CCN(c2nccc(-c3cnn4ncccc34)n2)C1 the remaining binding was 100% (binding; 1 µM).
For CSc1cccnc1N1CCN(Cc2nc3ccccc3[nH]2)CC1, the remaining binding was 100% (cell-free assay, competition with immobilised ligand; 1 µM).
For CN(C)c1nccc(-c2cnc3ncccn23)n1, the remaining binding was 50% (binding; 1 µM).
For CCOCCn1cc(C(=O)Nc2ccc(-n3nc(-c4cccnc4)cc3C(F)(F)F)cn2)ccc1=O, the remaining binding was 100% (cell-free assay, competition with immobilised ligand; 1 µM).
The remaining binding of C[C@H]1CCN(c2nccc(-c3cnn4ncccc34)n2)C1 is reported as 100% (binding; 1 µM).
For CCN1CCN(Cc2ccc(C(=O)Nc3ccc(C)c(Oc4ccc5c(c4)CC(=O)N5)c3)cc2C(F)(F)F)CC1, the remaining binding was 100% (binding, competition with immobilised ligand; 1 µM).
COc1cnc(Nc2cccc(S(N)(=O)=O)c2)nc1N1CCN(c2ccccc2)C(=O)C1 has a remaining binding of 47% (binding, competition with immobilised ligand; 1 µM).
Cc1cnn2ncc(-c3ccnc(N(C)C)n3)c2c1 gave a remaining binding of 100% (binding; 1 µM).
CN(c1ccnc(CNc2nc(Nc3ccc4c(c3)CC(=O)N4)ncc2C(F)(F)F)n1)S(C)(=O)=O gave a remaining binding of 77% (cell-free assay, competition with immobilised ligand; 1 µM).
O=C(NCCCN1CCOCC1)c1ccc(Nc2ncc(Cl)c(-c3ccc(Cl)s3)n2)cc1 gave a remaining binding of 100% (binding, competition with immobilised ligand; 1 µM).
The remaining binding of C[C@H](NC(=O)c1cnc2n1[C@](C)(Cc1ccc(C#N)cc1)C(=O)N2c1cc(Cl)c(F)c(Cl)c1)C(=O)NC1(c2ccccn2)CC1 is reported as 95% (cell-free assay, competition with immobilised ligand; 1 µM).
CC1CCCN1c1nccc(-c2cnn3ncccc23)n1 (centres unmarked) has a remaining binding of 100% (binding; 1 µM).
With O=C(NCC1CCOCC1)c1n[nH]cc1NC(=O)c1c(F)cccc1F the remaining binding was 87% (binding, competition with immobilised ligand; 1 µM).
